Tests used:
[1] = target: Serotonin 1 (5-HT1) receptor (Rattus norvegicus) (UniProt P28564+P30940+P19327+P28565); assay: Compound is evaluated for binding affinity towards 5-hydroxytryptamine 1 receptor using [3H]5-HT in rat brain cortex at 10 uM; type: tissue-based
Procedure, shortened: (§1)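 Single-concentration screen at 10 µM in contract radioligand binding assays. Records whether inhibition of specific radioligand binding stayed below 50%.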

[2] = target: D(2) dopamine receptor (Homo sapiens, UniProt P14416); assay: Compound is evaluated for binding affinity towards recombinant human Dopamine receptor D2 using [3H]spiperone in CHO cells at 10 uM; type: cell-based; procedure, shortened: as §1
[3] = target: T1, 5-hydroxytryptamine receptor 1A (Rattus norvegicus, UniProt P19327); assay: Compound is evaluated for binding affinity towards 5-hydroxytryptamine 1A receptor using [3H]-8-OH- -DPAT in rat brain cortex; type: tissue-based
T1 sequence (P19327 whole entry): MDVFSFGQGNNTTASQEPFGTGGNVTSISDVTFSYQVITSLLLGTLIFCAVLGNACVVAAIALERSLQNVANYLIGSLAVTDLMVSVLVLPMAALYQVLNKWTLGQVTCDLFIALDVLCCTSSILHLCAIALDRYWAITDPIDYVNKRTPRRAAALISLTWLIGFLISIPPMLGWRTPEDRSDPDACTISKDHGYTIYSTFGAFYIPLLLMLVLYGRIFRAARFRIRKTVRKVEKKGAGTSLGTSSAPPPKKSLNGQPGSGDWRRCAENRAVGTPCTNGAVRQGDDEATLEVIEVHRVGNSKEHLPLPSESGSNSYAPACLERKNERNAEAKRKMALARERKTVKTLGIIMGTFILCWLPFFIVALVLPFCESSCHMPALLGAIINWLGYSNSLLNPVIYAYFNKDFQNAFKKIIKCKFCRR
Procedure, shortened: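 Contract radioligand competition binding. Sources: 5-HT1 and 5-HT1A in rat brain cortex; 5-HT2 and σ2 in rat brain; σ in guinea pig brain; D2, rhD2 and rhD3 in CHO cells with [³H]spiperone; H1 in guinea pig lung with [³H]pyrilamine. Inhibition constants reported; no constant given where inhibition at 10 µM was below 50%.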

[4] = target: T2, Adrenergic receptor alpha-2 (Rattus norvegicus, UniProt P22086+P19328+P22909); assay: Displacement of clonidine from Alpha-2 adrenergic receptor of rat cortical membranes; type: cell membranes, Membrane
T2 sequence (P22086 whole entry): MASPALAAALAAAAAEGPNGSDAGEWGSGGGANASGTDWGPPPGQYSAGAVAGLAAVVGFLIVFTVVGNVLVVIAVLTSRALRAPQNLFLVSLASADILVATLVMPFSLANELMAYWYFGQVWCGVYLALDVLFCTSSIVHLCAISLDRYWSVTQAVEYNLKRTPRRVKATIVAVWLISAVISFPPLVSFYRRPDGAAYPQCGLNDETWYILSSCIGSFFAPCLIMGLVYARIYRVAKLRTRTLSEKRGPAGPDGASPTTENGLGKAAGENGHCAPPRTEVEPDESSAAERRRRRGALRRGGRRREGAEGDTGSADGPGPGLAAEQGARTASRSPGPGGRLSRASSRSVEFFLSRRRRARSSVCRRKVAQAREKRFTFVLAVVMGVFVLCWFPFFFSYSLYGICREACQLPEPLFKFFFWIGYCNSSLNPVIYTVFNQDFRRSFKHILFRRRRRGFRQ
T2 sequence (P19328 whole entry): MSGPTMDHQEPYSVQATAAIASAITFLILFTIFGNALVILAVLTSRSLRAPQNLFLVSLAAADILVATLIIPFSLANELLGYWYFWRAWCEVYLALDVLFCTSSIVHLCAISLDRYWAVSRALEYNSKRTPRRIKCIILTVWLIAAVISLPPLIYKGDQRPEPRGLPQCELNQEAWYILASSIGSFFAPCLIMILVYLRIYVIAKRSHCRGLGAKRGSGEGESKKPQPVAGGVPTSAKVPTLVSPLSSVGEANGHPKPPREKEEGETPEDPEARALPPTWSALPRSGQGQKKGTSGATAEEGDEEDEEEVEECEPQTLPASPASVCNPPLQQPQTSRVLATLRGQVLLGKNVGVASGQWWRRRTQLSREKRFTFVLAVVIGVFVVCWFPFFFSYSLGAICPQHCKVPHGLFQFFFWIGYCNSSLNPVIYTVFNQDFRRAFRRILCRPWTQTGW
T2 sequence (P22909 whole entry): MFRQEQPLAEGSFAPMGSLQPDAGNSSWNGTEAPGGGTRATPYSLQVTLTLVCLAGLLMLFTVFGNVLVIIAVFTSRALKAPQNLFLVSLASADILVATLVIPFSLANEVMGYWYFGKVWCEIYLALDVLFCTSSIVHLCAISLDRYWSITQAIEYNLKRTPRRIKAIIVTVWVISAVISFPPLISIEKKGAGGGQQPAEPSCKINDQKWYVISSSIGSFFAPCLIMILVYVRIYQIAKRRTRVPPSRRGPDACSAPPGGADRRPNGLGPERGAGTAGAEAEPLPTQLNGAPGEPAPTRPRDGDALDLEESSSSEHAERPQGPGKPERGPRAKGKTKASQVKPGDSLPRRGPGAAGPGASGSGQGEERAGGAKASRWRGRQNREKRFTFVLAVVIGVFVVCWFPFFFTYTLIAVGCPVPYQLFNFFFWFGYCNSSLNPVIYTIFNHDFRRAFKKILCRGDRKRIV
Procedure, shortened: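 α2 competition binding run in triplicate with 1 nM [³H]clonidine plus 10 mM MgCl₂ in Tris pH 7.4, 30 min at room temperature. Test compounds at 1-100 µM. Nonspecific binding defined with 10 µM clonidine. Membranes collected on GF/B filters and washed twice with cold Tris. Protein 300-400 µg per assay. Ki given as mean ± SEM of 3-6 experiments.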

[5] = target: T3, Alpha-1B adrenergic receptor (Rattus norvegicus, UniProt P15823); assay: Displacement of [3H]prazosin from Alpha-1B adrenergic receptor of rat liver membrane
T3 sequence (P15823 whole entry): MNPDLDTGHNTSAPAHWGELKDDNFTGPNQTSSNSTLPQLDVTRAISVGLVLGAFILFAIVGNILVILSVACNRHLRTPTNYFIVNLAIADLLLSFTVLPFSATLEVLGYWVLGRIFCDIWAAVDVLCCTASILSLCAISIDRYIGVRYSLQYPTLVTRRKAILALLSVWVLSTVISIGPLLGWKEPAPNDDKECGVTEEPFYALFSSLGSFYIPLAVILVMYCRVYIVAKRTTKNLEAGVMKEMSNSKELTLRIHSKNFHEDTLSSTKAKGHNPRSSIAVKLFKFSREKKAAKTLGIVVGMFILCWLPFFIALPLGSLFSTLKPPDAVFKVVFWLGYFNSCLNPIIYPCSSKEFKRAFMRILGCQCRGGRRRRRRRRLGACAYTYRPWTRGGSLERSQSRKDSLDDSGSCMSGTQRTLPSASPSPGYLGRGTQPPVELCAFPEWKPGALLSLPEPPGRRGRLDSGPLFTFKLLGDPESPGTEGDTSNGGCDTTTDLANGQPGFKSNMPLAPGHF
Procedure, shortened: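 Triplicate competition binding against 0.2-0.25 nM [³H]prazosin in Tris buffer pH 7.4, 30 min at room temperature. Competitor range 0.1-200 nM. Nonspecific binding defined with 10 µM phentolamine. Reaction stopped by GF/B filtration with two cold Tris washes. Membrane protein 300-400 µg per assay. Ki calculated from the data; mean ± SEM of 3-6 experiments.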

Sequence of D(2) dopamine receptor (P14416 whole entry): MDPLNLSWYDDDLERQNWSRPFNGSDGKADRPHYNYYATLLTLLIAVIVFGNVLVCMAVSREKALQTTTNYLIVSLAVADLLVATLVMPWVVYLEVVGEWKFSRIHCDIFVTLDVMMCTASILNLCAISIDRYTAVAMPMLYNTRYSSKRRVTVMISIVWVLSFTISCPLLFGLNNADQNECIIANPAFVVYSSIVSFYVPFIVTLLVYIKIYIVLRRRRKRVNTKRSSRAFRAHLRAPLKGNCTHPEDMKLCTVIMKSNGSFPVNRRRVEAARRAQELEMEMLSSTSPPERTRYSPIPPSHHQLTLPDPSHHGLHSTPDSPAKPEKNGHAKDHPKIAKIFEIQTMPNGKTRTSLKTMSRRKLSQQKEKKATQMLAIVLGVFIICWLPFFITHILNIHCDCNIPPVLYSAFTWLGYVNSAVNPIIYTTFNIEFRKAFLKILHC

SMILES | inhibition [1] [%] | inhibition [2] [%] | Ki [3] [nM] | Ki [4] [nM] | Ki [5] [nM]
Oc1nc2ccccc2c2ncc(CN3CCN(c4ccccc4Cl)CC3)n12 | < 50 | < 50 |  |  | 
COc1ccccc1N1CCN(CC2CN=C3c4ccccc4N=C(SC)N32)CC1 (configuration not stated) |  |  | 237 | 970 | 3.9
COc1ccccc1N1CCN(Cc2cnc3c4ccccc4nc(O)n23)CC1 | < 50 | < 50 | 4000 |  | 
COc1ccccc1N1CCN(Cc2cn3c(O)nc4ccccc4c3n2)CC1 | < 50 | < 50 |  |  | 
COc1ccccc1N1CCN(CC2CN3C(=O)Nc4ccccc4C3=N2)CC1 (configuration not stated) |  | < 50 | 238 | 230 | 5.5
COc1ccccc1N1CCN(C[C@@H]2CN=C3c4ccccc4N=C(SC)N32)CC1 |  |  |  | 9000 | 667
COc1ccccc1N1CCN(C[C@H]2CN=C3c4ccccc4N=C(SC)N32)CC1 |  |  |  | 3500 | 1.4
COc1ccccc1N1CCN(C[C@H]2CN=C3c4ccccc4NC(=O)N32)CC1 |  |  |  | 183 | 0.42
COc1ccccc1N1CCN(C[C@@H]2CN=C3c4ccccc4NC(=O)N32)CC1 |  |  |  | > 10000 | 123

Source: ChEMBL document CHEMBL1131058, “Studies on quinazolines and 1,2,4-benzothiadiazine 1,1-dioxides. 8.1, 2 synthesis and pharmacological evaluation of tricyclic fused quinazolines and 1,2,4-benzothiadiazine 1,1-dioxides as potential alpha1-adrenoceptor antagonists” (J Med Chem, 1998)
